Source: publication PMC11983213 (ACS Omega, 2025)
Converted amounts (≈) assume the structure as drawn.

Assays:
[1] = test system: MCF-7 breast cancer cell line; assay: MTT cytotoxicity assay on MCF-7; type: cell-based; details: Homo sapiens, MCF7, 48 h
How it was run: (§1)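 Cells held in RPMI-1640 or DMEM with 2 mM L-glutamine, 1% penicillin/streptomycin and 10% FBS at 37 °C, 5% CO2. Seeded in triplicate at 5000 cells per well, then treated next day with test extract or compound. After 48 h exposure, MTT reagent added for 3 h and signal read at 570 nm. IC50 estimated from the viability data.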

[2] = test system: MDA-MB-231 breast cancer cell line; assay: MTT cytotoxicity assay on MDA-MB-231; type: cell-based; details: Homo sapiens, MDA-MB-231, 48 h
How it was run: as §1

[3] = test system: HepG2 liver cancer cell line; assay: MTT cytotoxicity assay on HepG2; type: cell-based; details: Homo sapiens, HepG2, 48 h
How it was run: as §1

[4] = test system: HSF normal cell line; assay: MTT cytotoxicity assay on HSF; type: cell-based; details: 48 h
How it was run: as §1

[5] = test system: breast and colon cancer cells; details: cited from earlier work
[6] = test system: protein tyrosine kinases v-src and pp60src; details: cited from earlier work
[7] = test system: SPC-1-A, Bcap37, and HepG2 cancer cells; details: via the mitochondrial apoptotic pathway; cited from earlier work
[8] = test system: pancreatic cancer cells; details: by blocking NF-κB activation; cited from earlier work
[9] = test system: breast and bone cancers; details: cited from earlier work
[10] = test system: breast and skin cancer cells; details: cancer versus normal cells; cited from earlier work
[11] = test system: gastric cancer cells; details: via PI3K/Akt/Snail pathway; cited from earlier work
[12] = test system: breast cancer cells; details: cited from earlier work

Row | Compound | IC50 [1] [µg/mL] | IC50 [2] [µg/mL] | IC50 [3] [µg/mL] | IC50 [4] [µg/mL] | further results
1 | O=C1c2ccccc2C(=O)c2c(O)c(O)cc(O)c21 [purpurin] | 148 (≈ 577 µM) | 244 (≈ 954 µM) | 179 (≈ 700 µM) | 201 (≈ 783 µM) | 
2 | O=C1c2ccccc2C(=O)c2cc(O)ccc21 [2-hydroxyanthraquinone] |  |  |  |  | induction of apoptosis [5]: resulting in apoptosis via inhibiting antiapoptotic pathways; inhibitory activity against protein tyrosine kinases [6]: exhibited inhibitory activity; effect on cell growth [7]: arrested the growth
3 | CC(=O)Oc1ccc2c(c1O)C(=O)c1ccccc1C2=O [alizarin-2-acetate, 9,10-Dihydro-1-hydroxy-9,10-dioxoanthracen-2-yl Acetate] | 120 | 157 | ≥ 50 | 151 | 
4 | O=C1c2ccccc2C(=O)c2c1ccc(O)c2O [alizarin] | 66.9 (≈ 279 µM) | 52.6 (≈ 219 µM) | 99.4 (≈ 414 µM) | 111 (≈ 462 µM) | effect on cell growth [8]: prevented pancreatic cancer cells from growing; effect on breast and bone cancers [9]: impaired both breast and bone cancers by inducing cell cycle arrest in the S phase and inhibiting ERK phosphorylation
5 | COc1ccc2c(c1O)C(=O)c1ccccc1C2=O [2-methyl alizarin, 1-Hydroxy-2-methoxyanthracene-9,10-dione] | 52.1 (≈ 205 µM) | 83 (≈ 327 µM) | 8.88 (≈ 34.9 µM) | 67 (≈ 264 µM) | 
6 | COc1cccc2c1C(=O)c1c(O)c3c(c(O)c1C2=O)C[C@@](O)(C(=O)CO)C[C@@H]3O[C@H]1C[C@H](N)[C@H](O)[C@H](C)O1 [Doxorubicin, reference compound] | 2.17 (≈ 3.99 µM) | 7.05 (≈ 13 µM) | 2.48 (≈ 4.56 µM) |  | 
7 | O=C1c2ccccc2C(=O)c2c(O)cc(O)cc21 [xanthopurpurin] |  |  |  |  | selective toxicity [10]: high selective toxicity toward breast and skin cancer cells at lower concentrations without inducing toxicity toward normal cells
8 | COc1ccc(-c2cc(=O)c3c(O)cc(O)cc3o2)cc1 [acacetin] |  |  |  |  | effect on invasion, migration and TGF-β1-induced EMT [11]: prevented gastric cancer cells from invasively migrating and developing TGF-β1-induced epithelial-to-mesenchymal transition; induction of cell death [12]: caused RIP1-dependent necroptotic death and prolonged ERK1/2 activation
9 | CC(=O)Oc1ccc2c(c1OC(C)=O)C(=O)c1ccccc1C2=O [alizarin-1,2-diacetate, 1,2-Diacetoxyanthraquinone] | 135 (≈ 416 µM) | 127 (≈ 391 µM) | ≥ 50 | 142 (≈ 437 µM) | 
